Article PMC10784704 (The Journal of Biological Chemistry, 2023)

T1: neutrophil elastase (NE) (Homo sapiens, UniProt P08246)
T1 sequence (P08246 30-267): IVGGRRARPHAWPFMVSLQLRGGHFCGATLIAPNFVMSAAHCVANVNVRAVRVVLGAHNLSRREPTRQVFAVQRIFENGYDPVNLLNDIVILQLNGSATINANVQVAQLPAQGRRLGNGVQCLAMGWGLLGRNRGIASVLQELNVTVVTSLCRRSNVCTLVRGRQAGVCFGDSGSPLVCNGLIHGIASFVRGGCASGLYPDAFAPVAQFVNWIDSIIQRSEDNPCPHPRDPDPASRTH

B1: rCBG: Polyhistidine-tagged recombinant human CBG expressed in HEK293 cells (Sino Biological) (protein, UniProt P08185 23-405, looked up)
Corticosteroid-binding …: MDPNAAYVNMSNHHRGLASANVDFAFSLYKHLVALSPKKNIFISPVSISMALAMLSLGTCGHTRAQLLQGLGFNLTERSETEIHQGFQHLHQLFAKSDTSLEMTMGNALFLDGSLELLESFSADIKHYYESEVLAMNFQDWATASRQINSYVKNKTQGKIVDLFSGLDSPAILVLVNYIFFKGTWTQPFDLASTREENFYVDETTVVKVPMMLQSSTISYLHDSELPCQLVQMNYVGNGTVFFILPDKGKMNTVIAALSRDTINRWSAGLTSSQVDLYIPKVTISGVYDLGDVLEEMGIADLFTNQANFSRITQDAQLKSSKVVHKAVLQLNEEGVDTAGSTGVTLNLTSKPIILRFNQPFIIMIFDHFTWSSLFLARVMNPV
modifications: polyhistidine tag
B2: asialo-rCBG: sialic acid-deficient glycoform of rCBG generated through exhaustive sialidase (neuraminidase A) treatment (protein, UniProt P08185 23-405, looked up)
Corticosteroid-binding …: B1 Corticosteroid-binding …
modifications: His tag; desialylated by neuraminidase

Target: T1, neutrophil elastase (NE)
Assay: Longitudinal NE digestion of rCBG and asialo-rCBG
Assay type: in vitro ADME
Conditions: rCBG/NE 25:1 (w/w), on ice, 480 s incubation period; trypsin digest, LC-MS/MS
How it was run: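 Recombinant CBG, native or desialylated with neuraminidase A (40 U, overnight, 37 °C), digested with NE at 25:1 (w/w) on ice for 15, 30, 60, 120, 240 and 480 s. Stopped with 1 mM PMSF (8 min, ice), reduced with DTT, alkylated with IAA, and trypsin-digested at 20:1 (w/w) overnight at 37 °C. LC-MS/MS tracked intact and cleaved RCL peptides (unoccupied, sialo- and asialo-O-glycosylated). Mean + SD, n = 3.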

Row | Molecule | Effect of Thr345 O-glycans on NE proteolysis reaction
1 | B1 | strongly inhibit
2 | B2 | strongly inhibit
